Laboratory results as given in ChEMBL document CHEMBL2417469, “Synthesis of novel analogs of 2-pyrazoline obtained from [(7-chloroquinolin-4-yl)amino]chalcones and hydrazine as potential antitumor and antimalarial agents” (Eur J Med Chem, 2013).

Columns and labels:
Format in all cases: functional
A549 = assay: Cytotoxicity against human A549/ATCC cells after 48 hrs by SRB assay; details: A549, 48 h
Method in brief: (§1)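 NCI 60-cell-line screen. Cells preincubated 24 h at 37 °C, 5% CO2; time-zero plates TCA-fixed. Compounds dissolved in DMSO and tested at five concentrations (100, 10, 1.0, 0.1, 0.01 µM) for 48 h continuous exposure. Adherent cells fixed with cold TCA (10% final), then SRB stained; absorbance at 515 nm. GI50, TGI and LC50 calculated from growth relative to time-zero and untreated controls.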

UACC-257 = assay: Cytotoxicity against human UACC257 cells after 48 hrs by SRB assay; details: UACC-257, 48 h
Method in brief: (§2)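 NCI 60-cell screen. Cells grew 24 h (37 °C, 5% CO2) before compound was added. Compounds were in DMSO and diluted in medium with gentamicin, then tested at five levels (100, 10, 1.0, 0.1, 0.01 µM) with 48 h continuous exposure. Adherent cells were fixed with TCA (10% final) and stained with 0.4% SRB, absorbance read at 515 nm. A time-zero plate was included. LC50 is the concentration giving 50% loss of protein relative to time zero.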

OVCAR-3 = assay: Cytotoxicity against human OVCAR3 cells after 48 hrs by SRB assay; details: OVCAR-3, 48 h; method in brief: as §1
MCF7 = assay: Cytotoxicity against human MCF7 cells after 48 hrs by SRB assay; details: MCF7, 48 h; method in brief: as §1
[1] = Cytotoxicity against human EKVX cells after 48 hrs by SRB assay; method in brief: as §1
Hs-578T = assay: Cytotoxicity against human Hs578T cells after 48 hrs by SRB assay; method in brief: as §1
HCC 2998 = assay: Cytotoxicity against human HCC2998 cells after 48 hrs by SRB assay; details: HCC 2998, 48 h; method in brief: as §1
NCI-H460 = assay: Cytotoxicity against human NCI-H460 cells after 48 hrs by SRB assay; details: NCI-H460, 48 h; method in brief: as §1
SK-MEL-2 = assay: Cytotoxicity against human SK-MEL-2 cells after 48 hrs by SRB assay; details: SK-MEL-2, 48 h; method in brief: as §1
HCT-15 = assay: Cytotoxicity against human HCT15 cells after 48 hrs by SRB assay; details: HCT-15, 48 h; method in brief: as §1
HL-60(TB) = assay: Cytotoxicity against human HL-60(TB) cells after 48 hrs by SRB assay; details: HL-60, 48 h; method in brief: as §1
NCI-H23 = assay: Cytotoxicity against human NCI-H23 cells after 48 hrs by SRB assay; details: NCI-H23, 48 h; method in brief: as §1
LOX IMVI = assay: Cytotoxicity against human LOXIMVI cells after 48 hrs by SRB assay; method in brief: as §1
SNB-19 = assay: Cytotoxicity against human SNB19 cells after 48 hrs by SRB assay; details: SNB-19, 48 h; method in brief: as §2
HOP-92 = assay: Cytotoxicity against human HOP92 cells after 48 hrs by SRB assay; details: HOP-92, 48 h; method in brief: as §1
SN12C = assay: Cytotoxicity against human SN12C cells after 48 hrs by SRB assay; method in brief: as §1
SK-MEL-5 = assay: Cytotoxicity against human SK-MEL-5 cells after 48 hrs by SRB assay; details: SK-MEL-5, 48 h; method in brief: as §1
OVCAR-4 = assay: Cytotoxicity against human OVCAR4 cells after 48 hrs by SRB assay; details: OVCAR-4, 48 h; method in brief: as §1
786-0 = assay: Cytotoxicity against human 786-0 cells after 48 hrs by SRB assay; details: 786-0, 48 h; method in brief: as §1
DU-145 = assay: Cytotoxicity against human DU145 cells after 48 hrs by SRB assay; details: DU-145, 48 h; method in brief: as §1
BT-549 = assay: Cytotoxicity against human BT549 cells after 48 hrs by SRB assay; details: BT-549, 48 h; method in brief: as §1
HOP-62 = assay: Cytotoxicity against human HOP62 cells after 48 hrs by SRB assay; details: HOP-62, 48 h; method in brief: as §1
MDA-MB-435 = assay: Cytotoxicity against human MDA-MB-435 cells after 48 hrs by SRB assay; details: MDA-MB-435, 48 h; method in brief: as §1
MDA-MB-231 = assay: Cytotoxicity against human MDA-MB-231 cells after 48 hrs by SRB assay; details: MDA-MB-231, 48 h; method in brief: as §1
MDA-MB-468 = assay: Cytotoxicity against human MDA-MB-468 cells after 48 hrs by SRB assay; details: MDA-MB-468, 48 h; method in brief: as §1
NCI-H226 = assay: Cytotoxicity against human NCI-H226 cells after 48 hrs by SRB assay; details: NCI-H226, 48 h; method in brief: as §1
NCI-H522 = assay: Cytotoxicity against human NCI-H522 cells after 48 hrs by SRB assay; details: NCI-H522, 48 h; method in brief: as §1
UACC-62 = assay: Cytotoxicity against human UACC62 cells after 48 hrs by SRB assay; details: UACC-62, 48 h; method in brief: as §2
KM12 = assay: Cytotoxicity against human KM12 cells after 48 hrs by SRB assay; details: KM12, 48 h; method in brief: as §1
M14 = assay: Cytotoxicity against human M14 cells after 48 hrs by SRB assay; details: M14, 48 h; method in brief: as §1
SF-268 = assay: Cytotoxicity against human SF268 cells after 48 hrs by SRB assay; details: SF-268, 48 h; method in brief: as §1
SNB-75 = assay: Cytotoxicity against human SNB75 cells after 48 hrs by SRB assay; details: SNB-75, 48 h; method in brief: as §2
IGROV-1 = assay: Cytotoxicity against human IGROV1 cells after 48 hrs by SRB assay; details: IGROV-1, 48 h; method in brief: as §1
PC-3 = assay: Cytotoxicity against human PC3 cells after 48 hrs by SRB assay; details: PC-3, 48 h; method in brief: as §1
NCI/ADR-RES = assay: Cytotoxicity against human NCI/ADR-RES cells after 48 hrs by SRB assay; method in brief: as §1
UO-31 = assay: Cytotoxicity against human UO31 cells after 48 hrs by SRB assay; details: UO-31, 48 h; method in brief: as §2
[2] = read-out: LC50 (the source's name)

CC(=O)N1N=C(c2ccc(Nc3ccnc4cc(Cl)ccc34)cc2)CC1c1ccc(Cl)cc1 (stereo not given)
GI50 (A549): 8.81 µM | CC50 (A549; [2]): > 100 µM | GI50 (UACC-257): > 100 µM | LC50 (UACC-257): > 100 µM | GI50 (OVCAR-3): 7.19 µM | LC50 (OVCAR-3): > 100 µM | GI50 (MCF7): 4.04 µM | CC50 (MCF7; [2]): > 100 µM | LC50 [1]: > 100 µM | GI50 (Hs-578T): > 100 µM | LC50 (50% net cell kill) (Hs-578T): > 100 µM | GI50 (HCC 2998): > 100 µM | LC50 (HCC 2998): > 100 µM | GI50 (NCI-H460): > 100 µM | LC50 (NCI-H460): > 100 µM | GI50 (SK-MEL-2): > 100 µM | LC50 (SK-MEL-2): > 100 µM | GI50 (HCT-15): 3.33 µM | LC50 (concentration killing 50% of cells relative to time zero) (HCT-15): > 100 µM | GI50 (HL-60(TB)): 3.56 µM | CC50 (HL-60(TB); [2]): > 100 µM | GI50 (NCI-H23): > 100 µM | CC50 (NCI-H23; [2]): > 100 µM | GI50 (LOX IMVI): 3.15 µM | LC50 (LOX IMVI): > 100 µM | GI50 (SNB-19): > 100 µM | LC50 (SNB-19): > 100 µM | GI50 (HOP-92): > 100 µM | LC50 (concentration killing 50% of cells) (HOP-92): > 100 µM | GI50 (SN12C): 30.7 µM | LC50 (50% net cell kill relative to time zero) (SN12C): > 100 µM | GI50 (SK-MEL-5): 2.2 µM | LC50 (concentration killing 50% of cells present at time zero) (SK-MEL-5): > 100 µM | GI50 (OVCAR-4): 6.92 µM | LC50 (OVCAR-4): > 100 µM | GI50 (786-0): > 100 µM | LC50 (786-0): > 100 µM | GI50 (DU-145): > 100 µM | LC50 (concentration killing 50% of cells) (DU-145): > 100 µM | GI50 (BT-549): 5.4 µM | LC50 (50% net cell kill vs time zero) (BT-549): > 100 µM | GI50 (HOP-62): > 100 µM | LC50 (50% lethal concentration) (HOP-62): > 100 µM | GI50 (MDA-MB-435): 0.57 µM | LC50 (MDA-MB-435): > 100 µM | GI50 (MDA-MB-231): > 100 µM | LC50 (concentration killing 50% of cells present at time zero) (MDA-MB-231): > 100 µM | GI50 (MDA-MB-468): 2.41 µM | LC50 (MDA-MB-468): > 100 µM | GI50 (NCI-H226): > 100 µM | LC50 (50% lethal concentration) (NCI-H226): > 100 µM | GI50 (NCI-H522): 5.05 µM | CC50 (NCI-H522; [2]): > 100 µM | GI50 (UACC-62): 2.95 µM | CC50 (UACC-62; [2]): > 100 µM | GI50 (KM12): 6.59 µM | LC50 (concentration killing 50% of cells) (KM12): > 100 µM | GI50 (M14): 5.24 µM | CC50 (M14; [2]): > 100 µM | GI50 (SF-268): 9.1 µM | LC50 (SF-268): > 100 µM | LC50 (50% net cell kill) (SNB-75): > 100 µM | GI50 (IGROV-1): > 100 µM | LC50 (concentration killing 50% of cells relative to time zero) (IGROV-1): > 100 µM | GI50 (PC-3): 3.02 µM | LC50 (PC-3): > 100 µM | GI50 (NCI/ADR-RES): 3.04 µM | CC50 (NCI/ADR-RES; [2]): > 100 µM | GI50 (UO-31): 3.87 µM | LC50 (UO-31): > 100 µM
